CHO parental Ca: counter-screen for OX1R antagonists: effect in parental CHO cells; inhibition, % at 5.6 µM; AID 463079; 0.63% of 330,000 active; parental CHO-K1, ATP-induced calcium, Fluo-8 fluorescence;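 active means inhibition above that plate's mean sample inhibition plus 3 SD, cut at about 26% in these data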
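Material: parental CHO cells / Compound: single nominal dose of 5.6 µM per compound / Signal: Fluo-8 fluorescence / Replicates: singlicate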
OX1R antag-1: blocks the human orexin 1 receptor; 0.43% of 330,000 active; inhibition, % at 5 µM; CHO/OX1R cells, Fluo-8 calcium fluorescence, orexin A; O43613;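 active means inhibition above its plate's threshold, mean inhibition of all tested compounds on the plate plus 3 SD, cut at about 37% in these data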
TAAR1 antagonist: human TAAR1 antagonism | CHO RD-HGA16 TAAR1, Fluo-8 calcium fluorescence, antagonist | inhibition, % at 3 µM | 1.5% of 360,000 active;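 active means inhibition above a per-plate cutoff, the mean inhibition of test compounds on that plate plus 3 SD, cut at about 49% in these data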
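Test system: hTAAR1-expressing CHO RD-HGA16 cells, Gα16-coupled; Probe or stimulus: EC80 β-phenethylamine stimulus; Compound dosing: single nominal final test compound concentration of 3 µM; Timing: 140 s kinetic read after compound, 140 s after agonist; Signal: Fluo-8 calcium-sensitive fluorescence; Measure: % inhibition of agonist calcium response; Controls: DMSO and EC80 PEA controls.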
TAAR1 ag: human TAAR1 agonism; Q96RJ0; CHO RD-HGA16 TAAR1, Fluo-8 calcium fluorescence; vehicle wells 0%, saturating PEA agonist 100%; activation, % at 3 µM; 0.99% of 360,000 active; AID 624467;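 active means activation above the mean activation of all test compounds in the run plus 3 SD, cut at about 38% in these data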
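Test system: RD-HGA16 (CHO) cells co-expressing Gα16 and hTAAR1 | Doses: Single dose, 3 µM | Schedule: 17-24 h seeding, 75 min 37 °C dye, 30 min RT | Evaluation: % activation from peak over basal fluorescence ratio, DMSO-to-PEA scaled | Technique: Kinetic Fluo-8 calcium fluorescence | Benchmarks: Low control DMSO, high control PEA (EC100)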
OX1R antag-2: blocks the human orexin 1 receptor; OX1R-expressing cells, FRET antagonist read-out; O43613; inhibition, % at 6.6 µM; AID 485270; 1.8% of 330,000 active; in the data active means inhibition mostly above about 38%, no sharp cut-off; inactive means mostly below about 40%
NTR1 agonist: agonists of human neurotensin receptor NTR1. AID 493036. 0.17% of 330,000 active. NTR1-U2OS beta-arrestin-GFP spot imaging, agonist mode. activation, % at 20 µM;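 active means activation at or above 40% of the spot to cytoplasm intensity ratio, with at least 20 cells analyzed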
Target sequence (P30989 whole entry, looked up): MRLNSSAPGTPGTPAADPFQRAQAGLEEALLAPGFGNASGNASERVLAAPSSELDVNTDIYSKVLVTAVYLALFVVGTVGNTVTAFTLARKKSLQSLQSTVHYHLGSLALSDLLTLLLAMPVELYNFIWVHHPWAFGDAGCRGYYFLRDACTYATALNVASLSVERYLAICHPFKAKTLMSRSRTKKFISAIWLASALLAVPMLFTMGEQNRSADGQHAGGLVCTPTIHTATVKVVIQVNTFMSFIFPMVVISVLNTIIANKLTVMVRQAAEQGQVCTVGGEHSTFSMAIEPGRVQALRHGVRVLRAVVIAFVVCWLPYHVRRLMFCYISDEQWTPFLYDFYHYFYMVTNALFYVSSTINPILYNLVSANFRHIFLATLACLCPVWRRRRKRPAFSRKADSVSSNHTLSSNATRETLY
Numbers stand for hits; n = inactive; x = not tested or not shown. Sampled rows, rich in hits. Any-hit rate of the full collection: about 4%.

SMILES | CHO parental Ca | OX1R antag-1 | TAAR1 antagonist | TAAR1 ag | OX1R antag-2 | NTR1 agonist
O=C1N=c2ccccc2=C1c1sc(Nc2cccc(O)c2)nc1O | n | n | n | n | 54 | n
Cc1csc(SCC(=O)c2cc(C)n(Cc3cccs3)c2C)n1 | 42.5 | n | n | n | n | n
Cc1ccc(/C=N/Nc2nnc(Cl)c3ccccc23)cc1 | n | n | n | n | n | n
Nc1[nH]c(C(=O)c2ccc(Br)cc2)c(-c2ccncc2)c1C(=O)NCCc1c[nH]c2ccccc12 | x | x | n | n | x | x
Cc1nc(Cl)c(C(=O)NC(=O)Nc2cccc(C(F)(F)F)c2)c(C)c1[N+](=O)[O-] | n | n | n | 42.3 | n | n
COc1ccc(NC(=O)CSCC(=O)Nc2ccccc2N2CCCCC2)cc1 | n | n | n | n | 36 | n
CCOc1ccc(N2CC(C(=O)NCc3ccc4c(c3)OCO4)CC2=O)cc1 (stereo not given) | n | n | n | n | n | n
COc1ccc2cc(C#N)c(SCC(=O)N3CC(=O)Nc4ccccc43)nc2c1 | n | n | x | x | n | n
CCCN(C(=O)COC(=O)CCOc1ccc(C)cc1)c1c(N)n(Cc2ccccc2)c(=O)[nH]c1=O | n | n | n | n | n | n
COc1cc(/C=C/C(=O)N2CCCc3ccccc32)cc(OC)c1OC | n | n | 52 | n | n | n
COc1ccc(S(=O)(=O)Nc2ccc(CC#N)cc2)cc1 | n | n | n | n | n | n
COC(=O)N1C[C@H](OCCCOCc2ccccc2)[C@H]2C[C@@H]1c1ccccc1O2 | x | x | n | n | x | x
COc1cccc(C(=O)Nc2nnc(-c3ccccc3)s2)c1OC | n | n | n | n | 52.1 | n
Cc1cccc2cc(C#N)c(SCC(=O)N3CC(=O)Nc4ccccc43)nc12 | n | n | n | n | 71 | n
Cc1ccc2c(c1)-c1c(cnn1CC(=O)N(Cc1ccco1)C1CCCCC1)CO2 | n | n | n | n | 52 | n
CN(c1ccccc1)S(=O)(=O)c1cccc(NC(=O)Cn2cnc3ccccc3c2=O)c1 | n | n | n | n | n | n
CC(C)(C)OC(=O)N1CCC(C(=O)Nc2ccc(C(=O)N3CCCCC3)cc2)CC1 | x | x | n | n | x | x
COc1ccc(CNC(=O)c2cc3c(=O)n4cccc(C)c4nc3n(CC3CCCO3)c2=N)cc1 (stereo not given) | n | n | n | n | n | n
COc1ccc(CNC(=O)CSc2nc(SC)ns2)cc1 | 98.3 | n | n | n | n | n
CN(CC(=O)Nc1ccc(Cl)c(C(F)(F)F)c1)C(=O)c1cc(=O)[nH]c2ccccc12 | n | n | n | n | n | n
O=C1NC(Cc2ccccc2)c2nc3ccc(F)cc3c(=O)n2-c2cc3ccccc3cc21 (stereo not given) | x | x | 49 | n | x | x
COc1cc2nc(N(CCCN(C)C)C(=O)c3ccc(S(=O)(=O)N(C)C4CCCCC4)cc3)sc2cc1OC | n | n | n | n | n | n
O=C(Nc1ccc(F)cc1)Nc1ccc(NC(=O)c2ccccc2O)cc1 | n | n | 58 | 41 | n | n
O=C(Nc1ccc2nc3n(c(=O)c2c1)CCCC3)c1cc([N+](=O)[O-])ccc1F | n | n | x | x | 52 | n
O=c1[nH]nc(-c2ccc(NCCO)c([N+](=O)[O-])c2)c2ccccc12 | n | n | n | n | 41 | n
SMILES | CHO parental Ca | OX1R antag-1 | TAAR1 antagonist | TAAR1 ag | OX1R antag-2 | NTR1 agonist
CC1Cc2ccccc2N1c1ncnc2nc[nH]c12 (stereo not given) | n | n | x | x | 74 | n
COc1ccccc1OCC(O)Cn1c(=N)n(Cc2ccccc2)c2ccccc21 (stereo not given) | n | n | n | n | n | n
O=C1c2cc(Cl)ccc2OC2(CCNCC2)C12CC(c1ccccc1)=NO2 (stereo not given) | n | n | n | 43.1 | n | n
COc1ccc(C=C2CS(=O)(=O)CC(=Cc3ccc(OC)cc3)C2=O)cc1 | x | x | n | n | x | x
C[C@@H](C(=O)NCc1ccccn1)[C@H]1C[C@]1(C)[C@H](NC(=O)OCc1ccccc1)c1ccccc1 | n | n | 49.1 | n | n | n
CCN(CC)c1ccc(N2C(=O)C3CCCCC3C2=O)cc1[N+](=O)[O-] (stereo not given) | n | n | n | n | n | n
COc1ccccc1N1CCN(C(=O)c2cc(C)oc2C)CC1 | n | n | n | n | n | n
Cc1nc(C)c(C(=O)OCC(=O)NCCc2ccc(F)cc2)s1 | x | x | n | n | x | n
COc1cc(C(=O)Nc2cccc(NC(=O)c3cccs3)c2)cc(OC)c1OC | x | x | 51 | n | x | n
COc1ccc([N+](=O)[O-])cc1NC(=O)CCN1CCOCC1 | n | n | n | n | n | n
Cc1ccc(S(=O)(=O)NNC(=S)NC(=O)c2ccc([N+](=O)[O-])cc2)cc1 | n | n | n | n | 69.8 | n
CN(C)C(CNS(=O)(=O)c1ccc(Cl)cc1F)c1ccco1 (stereo not given) | n | n | n | n | n | n
O=C(c1nc2nc(-c3ccc(Cl)cc3)cc(C(F)(F)F)n2n1)N1CCOCC1 | n | n | n | n | 46 | n
CCOc1ccc(NC(=NCc2ccc3c(c2)OCO3)SC2CC(=O)N(c3ccc(C(=O)O)cc3)C2=O)cc1 (stereo not given) | 38 | 51 | n | n | n | n
OC(COc1ccc(Br)cc1)CN1CCC(Cc2ccccc2)CC1 (stereo not given) | n | n | n | 42 | n | n
CC(=O)Nc1nc(COc2ccc3ccccc3c2)cs1 | n | n | n | 38.3 | n | n
Cc1cc(C(=O)N/N=C/c2ccc(Cl)c([N+](=O)[O-])c2)c(C)n1-c1ccc(F)cc1 | n | n | n | n | n | n
Cc1ccc([N+](=O)[O-])cc1NC(=O)c1ccc(C(C)(C)C)cc1 | n | n | 53 | n | n | n
CC(C)(C)c1cc(C(=O)NNc2cc(C(F)(F)F)ccc2Cl)n(Cc2ccccc2)n1 | n | n | n | n | 45 | n
Cc1ccc(/C=C/c2nnc(-c3cccs3)o2)cc1 | n | n | n | n | 42 | n
Cc1ccc(NC(=O)c2ccccc2NS(=O)(=O)c2ccc(Cl)s2)cc1 | n | n | n | n | n | n
COc1ccccc1C(=O)N/C(=C\c1cn(C)c2ccccc12)C(=O)N1CCCC1 | n | n | n | n | 50 | n
CCN(CC)c1nc(C=Cc2ccc(N(C)C)cc2)c2nccnc2n1 | x | x | 62 | 61 | x | x
O=C(Nc1ccccc1)Nc1cccc(-c2nnco2)c1 | n | n | n | 44 | n | n
O=C(Nc1ccccc1)c1ccc(-c2ccccc2)s1 | n | n | n | 38 | n | n
Cc1ccc(C(=O)NC(=S)NNC(=O)c2ccccc2[N+](=O)[O-])cc1 | n | n | n | 37.8 | n | n
COC(=O)c1cc2c(c3c4cc(OC)ccc4n(S(=O)(=O)c4ccc(OC)cc4)c13)C(=O)N(Cc1ccc(C(F)(F)F)cc1)C2 | x | x | n | n | x | x
O=C(Nc1ccc2nc3n(c(=O)c2c1)CCCC3)c1cccc([N+](=O)[O-])c1 | n | n | n | n | n | n
